Legend:
Type in all cases: functional
SNB-19 = assay: Cytotoxicity against human SNB19 cells assessed as cell growth at 100 nM after 48 hrs by sulforhodamine B assay; details: SNB-19, 48 h, read-out: Activity
SNB-75 [1] = assay: Cytotoxicity against human SNB75 cells assessed as cell growth at 100 nM after 48 hrs by sulforhodamine B assay; details: SNB-75, 48 h, read-out: Activity
SK-MEL-5 = assay: Cytotoxicity against human SK-MEL-5 cells assessed as cell growth at 100 nM after 48 hrs by sulforhodamine B assay; details: SK-MEL-5, 48 h, read-out: Activity
UACC-257 = assay: Cytotoxicity against human UACC257 cells assessed as cell growth at 100 nM after 48 hrs by sulforhodamine B assay; details: UACC-257, 48 h, read-out: Activity
OVCAR-3 = assay: Cytotoxicity against human OVCAR-3 cells assessed as cell growth at 100 nM after 48 hrs by sulforhodamine B assay; details: OVCAR-3, 48 h, read-out: Activity
HL-60(TB) = assay: Cytotoxicity against human HL-60(TB) cells assessed as cell growth at 0.01 uM after 48 hrs by sulforhodamine B assay; details: HL-60, 48 h, read-out: Activity
Method in brief: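 NCI 60-cell panel. Cells are grown in RPMI 1640 with 5% FBS and 2 mM L-glutamine, seeded at 5000–40,000 cells/well according to doubling time, and preincubated 24 h. Time-zero plates are TCA-fixed. Compound from DMSO stock is given at five 10-fold or 1/2-log concentrations for 48 h at 37 °C, 5% CO2. Suspension cells are fixed with 80% TCA (final 16%) and SRB-stained, with absorbance at 515 nm. Percent growth is derived from Tz, control and test readings.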

[2] = Cytotoxicity against human Hs 578T cells assessed as cell growth at 100 nM after 48 hrs by sulforhodamine B assay; details: read-out: Activity
IGROV-1 [3] = assay: Cytotoxicity against human IGROV1 cells assessed as cell growth at 10 uM; details: read-out: Activity
Method in brief: (§1)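 Single-dose NCI-60 screen at 10 µM. Cells were grown in RPMI 1640 with 5% FBS and 2 mM L-glutamine, then treated for 48 h at 37 °C. Protein was measured by SRB staining with absorbance at 515 nm. Percentage growth was recorded, and inhibition percentage was calculated as 100 minus growth percentage.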

SK-OV-3 [4] = assay: Cytotoxicity against human SKOV3 cells assessed as cell growth at 10 uM; details: read-out: Activity
Method in brief: (§2)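 NCI-60 screen: cells grown in RPMI 1640 with 5% FBS and 2 mM L-glutamine, plated at 5000–40,000 cells/well according to doubling time, and preincubated 24 h at 37 °C, 5% CO2. The single 10 µM dose (DMSO stock) was added, then incubated 48 h. Cells were TCA-fixed and stained with 0.4% SRB, read at 515 nm, and growth % calculated against time-zero and control plates.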

DU-145 = assay: Cytotoxicity against human DU145 cells assessed as cell growth at 10 uM; details: read-out: Activity; method in brief: as §1
[5] = Cytotoxicity against human Hs 578T cells assessed as cell growth at 10 uM; details: read-out: Activity; method in brief: as §1
EKVX [6] = assay: Cytotoxicity against human EKVX cells assessed as cell growth at 0.001 uM after 48 hrs by sulforhodamine B assay; details: read-out: Activity
HCT-15 [7] = assay: Cytotoxicity against human HCT15 cells assessed as cell growth at 1 uM after 48 hrs by sulforhodamine B assay; details: HCT-15, 48 h, read-out: Activity
HT-29 [8] = assay: Cytotoxicity against human HT-29 cells assessed as cell growth at 1 uM after 48 hrs by sulforhodamine B assay; details: HT-29, 48 h, read-out: Activity
U-251 = assay: Cytotoxicity against human U251 cells assessed as cell growth at 1 uM after 48 hrs by sulforhodamine B assay; details: U-251, 48 h, read-out: Activity
NCI-H460 = assay: Cytotoxicity against human NCI-H460 cells assessed as cell growth at 0.01 uM after 48 hrs by sulforhodamine B assay; details: NCI-H460, 48 h, read-out: Activity
NCI-H522 = assay: Cytotoxicity against human NCI-H522 cells assessed as cell growth at 0.01 uM after 48 hrs by sulforhodamine B assay; details: NCI-H522, 48 h, read-out: Activity
KM12 = assay: Cytotoxicity against human KM12 cells assessed as cell growth at 0.01 uM after 48 hrs by sulforhodamine B assay; details: KM12, 48 h, read-out: Activity
SF-268 [9] = assay: Cytotoxicity against human SF268 cells assessed as cell growth at 0.01 uM after 48 hrs by sulforhodamine B assay; details: SF-268, 48 h, read-out: Activity
IGROV-1 [10] = assay: Cytotoxicity against human IGROV1 cells assessed as cell growth at 0.01 uM after 48 hrs by sulforhodamine B assay; details: IGROV-1, 48 h, read-out: Activity
PC-3 = assay: Cytotoxicity against human PC3 cells assessed as cell growth at 0.01 uM after 48 hrs by sulforhodamine B assay; details: PC-3, 48 h, read-out: Activity
HT-29 [11] = assay: Cytotoxicity against human HT-29 cells assessed as cell growth at 0.001 uM after 48 hrs by sulforhodamine B assay; details: HT-29, 48 h, read-out: Activity
MDA-MB-435 = assay: Cytotoxicity against human MDA-MB-435 cells assessed as cell growth at 0.001 uM after 48 hrs by sulforhodamine B assay; details: MDA-MB-435, 48 h, read-out: Activity
NCI/ADR-RES [12] = assay: Cytotoxicity against human NCI/ADR-RES cells assessed as cell growth at 0.001 uM after 48 hrs by sulforhodamine B assay; details: read-out: Activity
SK-OV-3 [13] = assay: Cytotoxicity against human SKOV3 cells assessed as cell growth at 0.001 uM after 48 hrs by sulforhodamine B assay; details: SK-OV-3, 48 h, read-out: Activity
EKVX [14] = assay: Cytotoxicity against human EKVX cells assessed as cell growth at 10 uM; details: read-out: Activity; method in brief: as §1
IGROV-1 [15] = assay: Cytotoxicity against human IGROV1 cells assessed as cell growth at 1 uM after 48 hrs by sulforhodamine B assay; details: IGROV-1, 48 h, read-out: Activity
NCI/ADR-RES [16] = assay: Cytotoxicity against human NCI/ADR-RES cells assessed as cell growth at 1 uM after 48 hrs by sulforhodamine B assay; details: read-out: Activity
SK-OV-3 [17] = assay: Cytotoxicity against human SKOV3 cells assessed as cell growth at 1 uM after 48 hrs by sulforhodamine B assay; details: SK-OV-3, 48 h, read-out: Activity
UO-31 = assay: Cytotoxicity against human UO31 cells assessed as cell growth at 1 uM after 48 hrs by sulforhodamine B assay; details: UO-31, 48 h, read-out: Activity
NCI-H23 = assay: Cytotoxicity against human NCI-H23 cells assessed as cell growth at 10 uM; details: read-out: Activity; method in brief: as §2
HCT-15 [18] = assay: Cytotoxicity against human HCT15 cells assessed as cell growth at 10 uM; details: read-out: Activity; method in brief: as §1
SW-620 = assay: Cytotoxicity against human SW620 cells assessed as cell growth at 10 uM; details: read-out: Activity; method in brief: as §2
EKVX [19] = assay: Cytotoxicity against human EKVX cells assessed as cell growth at 10 uM after 48 hrs by sulforhodamine B assay; details: read-out: Activity
SF-268 [20] = assay: Cytotoxicity against human SF268 cells assessed as cell growth at 10 uM after 48 hrs by sulforhodamine B assay; details: SF-268, 48 h, read-out: Activity
SNB-75 [21] = assay: Cytotoxicity against human SNB75 cells assessed as cell growth at 10 uM after 48 hrs by sulforhodamine B assay; details: SNB-75, 48 h, read-out: Activity

`COc1cc(C)cc(-c2c(-c3ccnc(-c4ccc(C(C)=O)cc4)c3)cnn2CC#N)c1` gave a growth at 0.1 µM (SNB-19) of 99%, a growth at 0.1 µM (SNB-75 [1]) of 76% and a growth at 0.1 µM (SK-MEL-5) of 85%. For the same compound, the growth at 0.1 µM (UACC-257) was 81%, the growth at 0.1 µM (OVCAR-3) was 92% and the growth at 0.01 µM (HL-60(TB)) was 99%. The growth at 0.1 µM [2] was 71%, the growth at 10 µM (IGROV-1 [3]) was 98.5% and the growth at 10 µM (SK-OV-3 [4]) was 97.8%. It also gave a growth at 10 µM (DU-145) of 103%, a growth at 10 µM [5] of 88.5% and a growth at 0.001 µM (EKVX [6]) of 95%. The growth at 1 µM (HCT-15 [7]) was 12%, the growth at 1 µM (HT-29 [8]) was 7% and the growth at 1 µM (U-251) was 4%. For the same compound, the growth at 0.01 µM (NCI-H460) was 98%, the growth at 0.01 µM (NCI-H522) was 81% and the growth at 0.01 µM (KM12) was 97%. The growth at 0.01 µM (SF-268 [9]) was 96%, the growth at 0.01 µM (IGROV-1 [10]) was 94% and the growth at 0.01 µM (PC-3) was 88%. It also gave a growth at 0.001 µM (HT-29 [11]) of 110%, a growth at 0.001 µM (MDA-MB-435) of 100% and a growth at 0.001 µM (NCI/ADR-RES [12]) of 95%. The growth at 0.001 µM (SK-OV-3 [13]) was 86%, the growth at 10 µM (EKVX [14]) was 98.6% and the growth at 1 µM (IGROV-1 [15]) was 23%. The growth at 1 µM (NCI/ADR-RES [16]) was 11%, the growth at 1 µM (SK-OV-3 [17]) was 19% and the growth at 1 µM (UO-31) was 11%. The growth at 10 µM (NCI-H23) was 83.7%, the growth at 10 µM (HCT-15 [18]) was 53.3% and the growth at 10 µM (SW-620) was 56.1%. It also gave a growth at 10 µM (EKVX [19]) of 46%, a growth at 10 µM (SF-268 [20]) of 23% and a growth at 10 µM (SNB-75 [21]) of 1%.
Compound `Cc1cc(O)cc(-c2nn(CC#N)cc2-c2ccnc(-c3ccc(Oc4ccccc4)cc3)c2)c1` has a growth at 0.1 µM (SNB-19) of 94%, a growth at 0.1 µM (SNB-75 [1]) of 78% and a growth at 0.1 µM (SK-MEL-5) of 94%. For the same compound, the growth at 0.1 µM (UACC-257) was 84%, the growth at 0.1 µM (OVCAR-3) was 93% and the growth at 0.01 µM (HL-60(TB)) was 95%. For the same compound, the growth at 0.1 µM [2] was 82%, the growth at 10 µM (IGROV-1 [3]) was 72.2% and the growth at 10 µM (SK-OV-3 [4]) was 89.6%. It also gave a growth at 10 µM (DU-145) of 76.7%, a growth at 10 µM [5] of 75.9% and a growth at 0.001 µM (EKVX [6]) of 103%. For the same compound, the growth at 1 µM (HCT-15 [7]) was -34%, the growth at 1 µM (HT-29 [8]) was -65% and the growth at 1 µM (U-251) was -97%. For the same compound, the growth at 0.01 µM (NCI-H460) was 100%, the growth at 0.01 µM (NCI-H522) was 72% and the growth at 0.01 µM (KM12) was 94%. For the same compound, the growth at 0.01 µM (SF-268 [9]) was 91%, the growth at 0.01 µM (IGROV-1 [10]) was 83% and the growth at 0.01 µM (PC-3) was 86%. It also gave a growth at 0.001 µM (HT-29 [11]) of 95%, a growth at 0.001 µM (MDA-MB-435) of 103% and a growth at 0.001 µM (NCI/ADR-RES [12]) of 105%. For the same compound, the growth at 0.001 µM (SK-OV-3 [13]) was 79%, the growth at 10 µM (EKVX [14]) was 44.9% and the growth at 1 µM (IGROV-1 [15]) was -64%. It also gave a growth at 1 µM (NCI/ADR-RES [16]) of -50%, a growth at 1 µM (SK-OV-3 [17]) of 63% and a growth at 1 µM (UO-31) of 19%. For the same compound, the growth at 10 µM (NCI-H23) was 42.6%, the growth at 10 µM (HCT-15 [18]) was 4.26% and the growth at 10 µM (SW-620) was 53.9%. It also gave a growth at 10 µM (EKVX [19]) of -41%, a growth at 10 µM (SF-268 [20]) of -95% and a growth at 10 µM (SNB-75 [21]) of -98%.

— ChEMBL document CHEMBL1165950, “Design and synthesis of new potent anticancer pyrazoles with high FLT3 kinase inhibitory selectivity” (Bioorg Med Chem, 2010)
